# High-throughput results from PubChem.
# Tn6 DDE FP: inhibitors of Tn6 peptide binding to fibrin DD(E), primary screen, biochemical, fluorescence polarization, human fibrin, Tn6 probe. Fibrinogen beta chain (Homo sapiens), P02675. Fibrin DD(E) TRITC-Tn6 fluorescence polarization displacement. inhibition, % at 8.3 µM. 0.21% of 370,000 active;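 active = inhibition above a per-campaign cutoff: mean of compounds within control limits plus 3 SD, cut at about 15% in these data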;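 also: 0% = median of all compound wells on the plate and 100% = blocking peptide control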
# Tn7 DDE FP: inhibitors of Tn7 peptide binding to fibrin DD(E), primary screen, biochemical, fluorescence polarization, human fibrin, Tn7 probe. inhibition, % at 8.3 µM. FP displacement of FITC-Tn7 peptide from fibrin DD(E); 0% = median of compound wells per plate. AID 720508, 2013. 0.13% of 370,000 active;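 active = inhibition above the mean of compounds falling within the control limits plus 3 SD of them, cut at about 14% in these data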;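 also: 0% = plate median of compound wells and 100% = 10 µM Aha-Tn7 peptide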
#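 Test system – human fibrin DD(E) · Times – 10 min preincubation, 3 h with tracer, room temperature · Detection – fluorescence polarization of the labelled Tn7 tracer · Measure – percent inhibition normalized to high-control wells · Benchmarks – high control wells with 10 µM unlabelled Aha-Tn7 peptide (full inhibition) · Repeats – singlicate testing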
# ARFGAP1 inh: inhibitors of rat ARFGAP1 GAP activity, primary screen, biochemical, fluorescence polarization, GDP tracer; Arfgap1-stimulated ARF1 GTP hydrolysis, GDP FP detection; inhibition, % at 16.5 µM; 0.26% of 360,000 active; AID 651572, 2012;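 active = inhibition above a per-plate limit, mean inhibition of low control wells plus 3 SD, cut at about 25% in these data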;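 also: 0% = DMSO wells with enzyme and 100% = wells lacking Arfgap1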
#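 Material: truncated rat Arfgap1 GAP domain; Incubation: compound-enzyme preincubation 20 min, reaction 120 min, detection 60 min, 25 °C; Read-out: percent inhibition of Arfgap1-stimulated GTP hydrolysis; Technique: FP, GDP Alexa 633 tracer displaced from anti-GDP antibody, 620/688 nm; Controls: No-Arfgap1 wells (100%) versus DMSO full-reaction wells (0%); Replication: single well per compound.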
# ASAP1 inh: inhibitors of human ASAP1 ArfGAP activity, primary screen, biochemical, fluorescence polarization; ASAP1-stimulated ARF1 GTP hydrolysis, GDP FP detection; inhibition, % at 16.5 µM; Arf-GAP with SH3 domain, ANK repeat and PH domain-containing protein 1 (Homo sapiens), …; 0.19% of 360,000 active; AID 624377, 2012; in the data active = inhibition above about 25%;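 also: 0% = vehicle with enzyme and substrate and 100% = no enzyme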
# Target sequence (Q9ULH1 325-724 limits assumed): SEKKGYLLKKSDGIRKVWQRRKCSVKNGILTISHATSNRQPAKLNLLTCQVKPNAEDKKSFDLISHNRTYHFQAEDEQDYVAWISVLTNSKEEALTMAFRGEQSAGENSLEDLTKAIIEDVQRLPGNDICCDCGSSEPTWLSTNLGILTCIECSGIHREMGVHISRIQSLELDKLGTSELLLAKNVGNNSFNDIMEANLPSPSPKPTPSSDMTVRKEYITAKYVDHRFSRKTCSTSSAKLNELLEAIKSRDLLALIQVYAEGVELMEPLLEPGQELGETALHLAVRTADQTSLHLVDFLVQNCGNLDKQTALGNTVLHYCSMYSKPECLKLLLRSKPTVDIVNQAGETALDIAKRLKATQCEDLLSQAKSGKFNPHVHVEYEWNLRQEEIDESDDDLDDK
# DDE Tn7 confirm: inhibitors of Tn7 peptide binding to fibrin DD(E), confirmation, biochemical, fluorescence polarization, human fibrin, Tn7 probe | shares compounds with Tn7 DDE FP | FP displacement of TRITC-Tn7 peptide from DD(E); 0% set at plate's compound-well median | inhibition, % at 8.3 µM | 5% of 460 active | AID 720628, 2013;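 active = inhibition above the campaign cutoff, the mean of compounds within control limits plus 3 SD, cut at about 14% in these data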;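 also: 100% = median FP of high control wells holding Aha-Tn7 inhibitor peptide; displacers lower polarization since freed probe rises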
# Tn7 DDE ctr: DD(E)-Tn7 binding inhibition, counter-screen; shares compounds with Tn7 DDE FP; fibrin DD(E), TRITC-Tn7 probe displacement, fluorescence polarization; inhibition, % at 8.3 µM; 3% of 460 active;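 active = inhibition above the cutoff, the mean of compounds lying between the control bounds plus 3 SD of those compounds, cut at about 17% in these data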;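 also: 0% = median of compound sample wells and 100% = excess unlabeled Aha-Tn7 peptide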
# The depositor's hits bear a star; . = no result given. Most compounds without a hit are left out; they make up all but 0.74% or so of the library.
SMILES,Tn6 DDE FP,Tn7 DDE FP,ARFGAP1 inh,ASAP1 inh,DDE Tn7 confirm,Tn7 DDE ctr
CC(=O)C1=C(C)NC(=S)NC1c1ccccc1 (centres undefined),-7,0,9,9,.,.
C=CCOc1ccc2c(c1)CCC1C2CCC2(C)C(O)C(O)CC12 (centres undefined),3,14*,-1,-8,3,-1
O=C(c1cc(-c2ccc(O)cc2)on1)N1CCc2ccccc2C1,-5,18*,2,-21,4,-1
CCN=C1NC(c2cccc(F)c2)C(C(=O)OC)=C(C)N1Cc1ccccc1C(F)(F)F (centres undefined),0,-2,3,1,.,.
Nc1ccc2nc3c(=O)n(C4CCCCC4)c(=O)[nH]c3nc2c1,8,27*,-1,-5,-6,7
CCCCn1c(N)c(Br)c(=O)[nH]c1=O,-1,1,8,3,.,.
Cn1c(=O)cc(Nc2ccccc2)[nH]c1=O,2,8,-9,-7,.,.
CC1(C)c2[nH]c3ccccc3c2C[C@@H]2C(=O)N(Cc3ccc(F)cc3)C(=O)N21,3,17*,-2,-5,13,9
C/C(=N\NC(=O)CSCc1ccc(Cl)cc1)c1ccc2c(c1)OCCO2,3,14*,8,-18,3,-2
Fc1cccc(CCN2C(=S)NC[C@@H]2Cc2ccccc2)c1,2,15*,-7,-14,4,1
CCC(NC(=O)c1cccc2c1C(=O)N(Cc1cccnc1)C2)c1ccccc1 (centres undefined),0,-2,.,.,.,.
O=C1CCCC2=C1C(c1ccsc1)CC(=O)N2c1ccccc1F (centres undefined),4,15*,-16,2,1,-2
COc1ccc(CC(=O)NCc2n[nH]c(=S)n2-c2ccccc2OC)cc1,2,15*,0,-7,-4,-16
COc1ccc(OC)c(/C=C/C(=O)OCC(=O)Nc2nnc(-c3ccccc3)o2)c1,1,14*,-3,-5,7,1
O=[N+]([O-])c1cc(C(F)(F)F)ccc1NCCc1c[nH]c2ccccc12,-2,1,10,-1,.,.
COc1cc(C2c3cc4c(cc3OC(NCc3ccccc3)C2C)OCO4)cc(OC)c1OC (centres undefined),2,14*,4,2,-2,-3
CN(C)c1ccc(/C=N/NC(=O)c2ccc3nc[nH]c3c2)cc1,3,-3,6,3,.,.
COc1ccc(-c2cc(-c3ccccc3O)[nH]n2)cc1OC,-18,2,14,19,.,.
O=C(NC1CCN(S(=O)(=O)c2ccc(Cl)cc2)CC1)C1CCCCC1,3,14*,2,15,-1,-6
CO[C@@H]1[C@H](O)CC[C@]2(O)CN(c3ccc(F)cc3)[C@](C)([C@H](O)CC=C(C)C)[C@@H]12,0,-13,-5,-2,.,.
O=C(Nc1ccc2c(c1)Cc1ccccc1-2)NC1CCCCN(Cc2ccc(Cl)cc2)C1=O (centres undefined),-3,9,.,.,.,.
COc1ccc(/C=C2\CCc3c2nc2ccccc2c3C(=O)O)cc1OC,-10,23*,4,2,-6,-13
COc1ccc2[nH]c(=O)c(CN(C)C(=O)c3ccncc3)cc2c1,-1,15*,-3,-7,-2,-4
O=c1cc(Nc2ccc3c(c2)OCCO3)[nH]c(=O)n1-c1ccc(Br)cc1,3,2,-10,-4,.,.
COCC#Cc1cnc2c(c1)C(=O)N([C@@H](C)CO)C[C@H](C)[C@H](CN(C)C(=O)c1ccc3c(c1)OCO3)O2,6,6,-3,5,.,.
COc1ccc(CNC(=O)[C@@H](Cc2ccccc2)NC(=O)[C@H]2O[C@@H](n3ccc(=O)[nH]c3=O)[C@H](O)[C@@H]2O)cc1,6,-2,4,0,.,.
